Measurements as given in ChEMBL document CHEMBL3351225, “Design, synthesis, and structure-activity and structure-pharmacokinetic relationship studies of novel [6,6,5] tricyclic fused oxazolidinones leading to the discovery of a potent, selective, and orally bioavailable FXa inhibitor” (J Med Chem, 2014).

Key:
Coagulation factor VII = biological target: T1, Coagulation factor VII (Homo sapiens, UniProt P08709); experiment: Inhibition of human factor 7a using S-2366 chromogenic substrate
T1 sequence (P08709 whole entry): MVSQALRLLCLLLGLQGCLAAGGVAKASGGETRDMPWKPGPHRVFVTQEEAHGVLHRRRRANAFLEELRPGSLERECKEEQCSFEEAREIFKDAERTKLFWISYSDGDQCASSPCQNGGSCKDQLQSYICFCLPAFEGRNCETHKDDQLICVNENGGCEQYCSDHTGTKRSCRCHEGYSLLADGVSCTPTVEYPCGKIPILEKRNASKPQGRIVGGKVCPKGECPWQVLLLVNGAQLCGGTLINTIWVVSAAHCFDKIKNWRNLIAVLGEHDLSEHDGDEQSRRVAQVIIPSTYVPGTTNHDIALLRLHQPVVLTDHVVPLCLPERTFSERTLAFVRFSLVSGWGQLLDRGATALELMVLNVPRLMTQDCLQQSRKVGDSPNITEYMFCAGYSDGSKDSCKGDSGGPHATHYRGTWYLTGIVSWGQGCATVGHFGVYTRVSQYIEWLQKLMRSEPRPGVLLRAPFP
How it was run: (§1)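 Human enzyme and inhibitor were premixed and preincubated, then the chromogenic substrate was added. Substrate levels: 300 μM S-2765 (FXa, trypsin); 200 μM S-2366 (FIIa); 2 mM S-2366 (FVIIa, FXIa). pNA release was monitored continuously at 405 nm for 20 min at 37 °C. IC50 was obtained by nonlinear regression.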

Coagulation factor IX = Coagulation factor IX (Homo sapiens, UniProt P00740); experiment: Inhibition of human factor 9a using CH3SO2-(D)CHG Gly-Arg-pNA, Biophen-CS51 chromogenic substrate
Trypsin = Trypsin (Homo sapiens, UniProt P07477+P07478+P35030); experiment: Inhibition of human trypsin using N-Z-D-Arg-Gly-Arg-pNA, S-2765 chromogenic substrate; format: protein assay; how it was run: as §1
Plasma [1] = experiment: Anticoagulant activity in citrated rabbit plasma assessed as drug concentration required to double plasma clotting time preincubated for 10 mins at 37 degC by coagulometry; format: functional, Oryctolagus cuniculus
How it was run: (§2)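 Test compound or DMSO added to citrated rabbit plasma (3.8% sodium citrate, 10:90 v/v) and preincubated 10 min at 37 °C. PT and aPTT clotting times measured on a coagulometer with commercial kits. Activity expressed as the concentration needed to double plasma clotting time (CT2, μM).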

Plasma [2] = experiment: Anticoagulant activity in citrated rabbit plasma assessed as activated partial thromboplastin time preincubated for 10 mins at 37 degC by coagulometry; format: functional, Oryctolagus cuniculus; how it was run: as §2
[3] = AUC (0 to infinity) in Sprague-Dawley rat at 10 mg/kg, po; format: ADME, organism-based; parameters: time infinity, dose 10 mg/kg, route oral; conditions: plasma
How it was run: (§3)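 Male Sprague-Dawley rats, 200−220 g, four per group. Vehicle was 5% DMSO + 5% Tween-80 in 90% saline. The reference drug was given in 10% DMSO + 10% Tween-80 + 80% PEG400 (40% solution in saline). Serial retrobulbar vein samples were quantified by LC-MS. Parameters came from noncompartmental analysis of mean plasma concentrations.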

[4] = Plasma clearance in Sprague-Dawley rat at 3 mg/kg, iv; format: ADME, organism-based; parameters: dose 3 mg/kg, route intravenous; how it was run: as §3
[5] = Oral bioavailability in Sprague-Dawley rat at 10 mg/kg; format: ADME, organism-based; conditions: in vivo; how it was run: as §3
[6] = Cmax in Beagle dog at 1 mg/kg, po; format: ADME, organism-based, Canis lupus familiaris; parameters: dose 1 mg/kg, route oral; conditions: in vivo
How it was run: (§4)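 Male dogs, three per group. Dosed orally at 1 mg/kg or by intravenous infusion at 0.5 mg/kg. Vehicle was 5% DMSO + 5% Tween-80 in 90% saline, or 10% DMSO + 10% Tween-80 + 80% PEG400 for the reference drug. Foreleg blood samples were quantified by LC-MS. Parameters came from noncompartmental analysis of mean plasma concentrations.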

[7] = Elimination half life in Beagle dog at 1 mg/kg, po; format: ADME, organism-based, Canis lupus familiaris; parameters: dose 1 mg/kg, route oral; conditions: in vivo; how it was run: as §4
[8] = Elimination half life in Beagle dog at 0.5 mg/kg, iv; format: ADME, organism-based, Canis lupus familiaris; parameters: dose 0.5 mg/kg, route intravenous; conditions: in vivo; how it was run: as §4
[9] = AUC (0 to infinity) in Beagle dog at 1 mg/kg, po; format: ADME, organism-based, Canis lupus familiaris; parameters: time infinity, dose 1 mg/kg, route oral; conditions: plasma; how it was run: as §4
[10] = AUC (0 to infinity) in Beagle dog at 0.5 mg/kg, iv; format: ADME, organism-based, Canis lupus familiaris; parameters: time infinity, dose 0.5 mg/kg, route intravenous; conditions: plasma; how it was run: as §4
Rattus norvegicus [11] = experiment: Antithrombotic activity in rat model of FeCl3-induced venous thrombosis assessed as reduction in thrombus formation dosed orally 60 mins before thrombus formation; conditions: po
Cytochrome P450 2C8 = biological target: T2, Cytochrome P450 2C8 (Homo sapiens, UniProt P10632); experiment: Inhibition of CYP2C8 (unknown origin); format: ADME
T2 sequence (P10632 whole entry): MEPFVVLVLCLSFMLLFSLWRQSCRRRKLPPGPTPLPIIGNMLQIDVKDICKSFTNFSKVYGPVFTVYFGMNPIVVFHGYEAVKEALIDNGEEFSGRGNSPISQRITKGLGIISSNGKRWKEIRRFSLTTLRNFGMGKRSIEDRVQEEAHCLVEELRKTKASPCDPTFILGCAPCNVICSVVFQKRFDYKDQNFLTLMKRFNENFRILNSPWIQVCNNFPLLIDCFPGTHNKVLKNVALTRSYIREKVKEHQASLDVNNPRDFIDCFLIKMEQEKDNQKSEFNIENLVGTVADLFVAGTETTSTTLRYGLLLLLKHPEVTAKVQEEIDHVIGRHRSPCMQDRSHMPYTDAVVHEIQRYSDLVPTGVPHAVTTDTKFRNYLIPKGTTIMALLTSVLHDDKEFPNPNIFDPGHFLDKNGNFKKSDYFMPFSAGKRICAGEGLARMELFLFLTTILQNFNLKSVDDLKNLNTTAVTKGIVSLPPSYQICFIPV

Cytochrome P450 2C9 = Cytochrome P450 2C9 (Homo sapiens, UniProt P11712); experiment: Inhibition of CYP2C9 (unknown origin); format: ADME
Cytochrome P450 2D6 = Cytochrome P450 2D6 (Homo sapiens, UniProt P10635); experiment: Inhibition of CYP2D6 (unknown origin); format: ADME
Salmonella typhimurium = experiment: Genotoxicity in Salmonella typhimurium by Ames test; format: toxicity, organism-based; conditions: salmonella enterica subsp. enterica serovar typhimurium
Rattus norvegicus [12] = experiment: Toxicity in rat assessed as induction of behavioral changes at 50 mg/kg, po dosed once daily for 2 weeks; format: organism-based; parameters: dose 50 mg/kg, route oral; conditions: in vivo, 336 h
How it was run: (§5)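 Subacute toxicity in rats: oral dosing once daily for 2 weeks at 50 mg/kg (medium) or 100 mg/kg (high). Behavior, body weight, food intake, organ coefficients and survival rate were monitored.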

Rattus norvegicus [13] = experiment: Toxicity in rat assessed as induction of organ coefficients changes at 50 mg/kg, po dosed once daily for 2 weeks; format: organism-based; parameters: dose 50 mg/kg, route oral; conditions: in vivo, 336 h; how it was run: as §5
Rattus norvegicus [14] = experiment: Toxicity in rat assessed as survival rate changes at 50 mg/kg, po dosed once daily for 2 weeks; format: organism-based; parameters: dose 50 mg/kg, route oral; conditions: in vivo, 336 h; how it was run: as §5
Rattus norvegicus [15] = experiment: Toxicity in rat assessed as induction of behavioral changes at 100 mg/kg, po dosed once daily for 2 weeks; format: organism-based; parameters: dose 100 mg/kg, route oral; conditions: in vivo, 336 h; how it was run: as §5
Rattus norvegicus [16] = experiment: Toxicity in rat assessed as induction of body weight changes at 100 mg/kg, po dosed once daily for 2 weeks; format: organism-based; parameters: dose 100 mg/kg, route oral; conditions: in vivo, 336 h; how it was run: as §5
Rattus norvegicus [17] = experiment: Toxicity in rat assessed as induction of organ coefficients changes at 100 mg/kg, po dosed once daily for 2 weeks; format: organism-based; parameters: dose 100 mg/kg, route oral; conditions: in vivo, 336 h; how it was run: as §5

Sequence of Coagulation factor IX (P00740 47-191 limits assumed): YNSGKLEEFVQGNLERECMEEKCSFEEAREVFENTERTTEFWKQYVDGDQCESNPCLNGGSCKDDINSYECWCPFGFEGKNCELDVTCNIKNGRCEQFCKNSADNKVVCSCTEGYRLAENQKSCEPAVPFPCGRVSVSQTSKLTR
Sequence of Coagulation factor IX (P00740 227-461 limits assumed): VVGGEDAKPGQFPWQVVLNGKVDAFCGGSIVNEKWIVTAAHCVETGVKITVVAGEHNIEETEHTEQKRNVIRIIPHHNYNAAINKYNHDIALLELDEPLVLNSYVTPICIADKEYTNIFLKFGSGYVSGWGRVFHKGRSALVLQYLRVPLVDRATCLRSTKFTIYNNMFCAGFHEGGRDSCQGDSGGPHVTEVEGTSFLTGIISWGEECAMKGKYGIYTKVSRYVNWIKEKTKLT
Sequence of Cytochrome P450 2D6 (P10635 whole entry): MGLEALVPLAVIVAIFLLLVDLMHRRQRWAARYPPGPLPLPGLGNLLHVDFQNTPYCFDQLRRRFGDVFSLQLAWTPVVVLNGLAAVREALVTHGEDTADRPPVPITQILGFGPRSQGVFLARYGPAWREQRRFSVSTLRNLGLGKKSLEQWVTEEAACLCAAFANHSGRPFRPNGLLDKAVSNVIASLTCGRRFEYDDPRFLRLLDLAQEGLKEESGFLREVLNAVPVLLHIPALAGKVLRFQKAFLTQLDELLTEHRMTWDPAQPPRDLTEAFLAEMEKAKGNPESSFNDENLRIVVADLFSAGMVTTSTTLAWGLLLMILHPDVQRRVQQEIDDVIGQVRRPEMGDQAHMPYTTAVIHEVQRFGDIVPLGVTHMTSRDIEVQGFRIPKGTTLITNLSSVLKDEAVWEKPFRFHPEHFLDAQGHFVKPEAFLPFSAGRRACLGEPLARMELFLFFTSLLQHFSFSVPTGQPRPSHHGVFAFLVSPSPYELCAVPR
Sequence of Cytochrome P450 2C9 (P11712 whole entry): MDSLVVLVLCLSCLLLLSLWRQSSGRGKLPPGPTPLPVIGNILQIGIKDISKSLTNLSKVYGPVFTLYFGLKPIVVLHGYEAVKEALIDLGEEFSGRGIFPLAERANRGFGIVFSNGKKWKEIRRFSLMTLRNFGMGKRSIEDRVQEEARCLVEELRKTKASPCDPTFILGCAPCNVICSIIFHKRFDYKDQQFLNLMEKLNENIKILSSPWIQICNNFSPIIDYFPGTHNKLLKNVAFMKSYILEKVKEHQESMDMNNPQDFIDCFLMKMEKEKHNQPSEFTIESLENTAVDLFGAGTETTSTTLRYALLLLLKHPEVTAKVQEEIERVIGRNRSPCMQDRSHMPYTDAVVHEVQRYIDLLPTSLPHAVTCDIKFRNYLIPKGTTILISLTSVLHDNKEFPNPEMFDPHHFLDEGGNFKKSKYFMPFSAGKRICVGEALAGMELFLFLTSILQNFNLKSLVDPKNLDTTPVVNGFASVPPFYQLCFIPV

**Q.** With `O=C(NC[C@@H]1OC(=O)N2c3ccc(N4CCOCC4=O)cc3OC[C@@H]12)c1ccc(Cl)s1` as the molecule, how does the IC50 (Coagulation factor VII) read?
**A.** The IC50 was > 100 µM.

**Q.** What about the IC50 (Coagulation factor IX) of the same molecule?
**A.** Its IC50 is > 100 µM.

**Q.** What about the IC50 (Trypsin) of the same molecule?
**A.** Its IC50 is > 100 µM.

**Q.** What about the Activity (Plasma [1]) of the same molecule?
**A.** The Activity was 0.18 µM.

**Q.** What about the 2aPTT (Plasma [2]) of the same molecule?
**A.** Its 2aPTT is 0.14 µM.

**Q.** What about the AUC(0-inf) [3] of the same molecule?
**A.** The AUC(0-inf) was 33000 ng·h/mL.

**Q.** What about the clearance [4] of the same molecule?
**A.** Its clearance is 3.35 mL/min/kg.

**Q.** What about the bioavailability [5] of the same molecule?
**A.** Its bioavailability is 63.7%.

**Q.** And the Cmax [6]?
**A.** The Cmax was 530 ng/mL.

**Q.** What about the half-life [7] of the same molecule?
**A.** Its half-life is 2 h.

**Q.** And the half-life [8]?
**A.** Its half-life is 3.1 h.

**Q.** And the AUC(0-inf) [9]?
**A.** Its AUC(0-inf) is 1530 ng·h/mL.

**Q.** What about the AUC(0-inf) [10] of the same molecule?
**A.** Its AUC(0-inf) is 1320 ng·h/mL.

**Q.** And the ED50 (Rattus norvegicus [11])?
**A.** Its ED50 is 5.63 mg/kg.

**Q.** What about the IC50 (Cytochrome P450 2C8) of the same molecule?
**A.** Its IC50 is 99.7 µM.

**Q.** And the IC50 (Cytochrome P450 2C9)?
**A.** The IC50 was 43.2 µM.

**Q.** And the IC50 (Cytochrome P450 2D6)?
**A.** Its IC50 is > 200 µM.

**Q.** And the Activity (Salmonella typhimurium)?
**A.** The Activity was “Non-toxic”.

**Q.** And the Activity (Rattus norvegicus [12])?
**A.** The Activity was “Non-toxic”.

**Q.** And the Activity (Rattus norvegicus [13])?
**A.** The Activity was “Non-toxic”.

**Q.** And the Activity (Rattus norvegicus [14])?
**A.** Its Activity is “Non-toxic”.

**Q.** And the Activity (Rattus norvegicus [15])?
**A.** The Activity was “Non-toxic”.

**Q.** And the Activity (Rattus norvegicus [16])?
**A.** The Activity was “Non-toxic”.

**Q.** What about the Activity (Rattus norvegicus [17]) of the same molecule?
**A.** Its Activity is “Non-toxic”.
